Holding throughout (format): functional
The species entered for assay [1] is Rattus norvegicus. Briefly: Antiischemic potency was determined at 10 uM for increase in time to contracture by 25% in globally ischemic rat hearts.
For assay [2], the species on record is Rattus norvegicus. Briefly: Vasorelaxant potency was determined for inhibition of methoxamine contracted rat aorta. The procedure, abridged: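 Vasorelaxation was measured in rat aorta precontracted with methoxamine. IC50 is the concentration giving relaxation of the contraction.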
Assay [3] can be described thus: Ratio between Antiischemic potency to Vasorelaxant potency. In a few lines: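 Cardioselectivity was taken as the ratio of two values. The first is the EC25 for a 25% increase in time to contracture, in globally ischemic isolated perfused rat hearts. The second is the IC50 for relaxation of methoxamine-contracted rat aorta.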
Assay [4] is filed under the species Rattus norvegicus. Briefly: Antiischemic potency was determined for increase in time to contracture by 25% in globally ischemic rat hearts. In a few lines:
(§1)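 Isolated rat hearts were perfused, then subjected to total global ischemia. Contracture onset was taken as the time for end diastolic pressure to rise 5 mmHg above baseline. EC25 is the concentration that raises time to contracture by 25%.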

For assay [5], the species on record is Rattus norvegicus. Briefly: Antiischemic potency for increase in time to contracture by 25% in globally ischemic rat hearts. The procedure, abridged:
as §1

By IC50 is commonly meant the concentration that gives 50% inhibition. Broadly, the EC25 is the concentration needed for an effect of 25%. Lower therefore signals greater potency. One may read the Inhibition as the change of the read-out against control, counted positive when it falls. A low value points to a response near the control.

As to `CC(C)(C)c1ccc(C#N)cc1/N=C(/NC#N)Nc1cccnc1`, the “Increase in time to contracture” value in the assay listed under Rattus norvegicus [1] turned out to be 16%. Further, the half-inhibitory concentration (IC50) in the assay listed under Rattus norvegicus [2] came out at 1.2 µM.
On to `CC(C)(C)c1ccc(C#N)cc1NC(=O)Nc1ccncc1`, for which the “Increase in time to contracture” value in the assay listed under Rattus norvegicus [1] was determined as 14%. The compound further gave a half-inhibitory concentration (IC50) in the assay filed under Rattus norvegicus [2] of 7.8 µM.
Turning to `CC(C)(C)c1ccc(C#N)cc1NC(=O)Nc1cncnc1`, in the assay filed under Rattus norvegicus [1], the “Increase in time to contracture” value amounted to 2%. The same compound displayed an IC50 in the assay listed under Rattus norvegicus [2] of 12.4 µM.
Turning to `CC1(C)CN(C(=O)Nc2cccnc2)c2cc(C#N)ccc21`, the Ratio in assay [3] amounted to 18.8. This compound showed an EC25 in the assay filed under Rattus norvegicus [4] of 28.3 µM. Moreover, the IC50 in the assay listed under Rattus norvegicus [2] is 1.5 µM.
Consider `N#Cc1ccc(Oc2ccccc2)c(NC(=O)Nc2cccnc2)c1`, for which, in the assay filed under Rattus norvegicus [4], the EC25 was 2 µM. Moreover, half-maximal inhibition in the assay filed under Rattus norvegicus [2] (IC50) required 1 µM.
`CC(C)(C)c1ccc(C#N)cc1NC(=O)Nc1ccc(Cl)nc1`: the Ratio in assay [3] came to 12. Further, in the assay listed under Rattus norvegicus [4], the 25% effect level (EC25) was put at 19.2 µM. In the assay listed under Rattus norvegicus [2], half-maximal inhibition (IC50) required 1.6 µM.
Compound `Cc1ccc(S(=O)(=O)Nc2ccc(C#N)cc2NC(=O)Nc2cccnc2)cc1` registered an Inhibition in the assay listed under Rattus norvegicus [5] of 0%. The same compound came in with a half-maximal inhibitory concentration (IC50) in the assay listed under Rattus norvegicus [2] above 100 µM.
As to `CC1(C)Oc2ccc(C#N)cc2[C@@H](/N=C(\NC#N)Nc2ccccc2)[C@@H]1O`, in assay [3], the Ratio is 7.9. In the assay filed under Rattus norvegicus [4], this compound yielded a concentration for an effect of 25% (EC25) of 11 µM. For the same compound, in the assay listed under Rattus norvegicus [2], the IC50 turned out to be 1.4 µM.
Take `CC1(C)CCN(C(=O)Nc2ccccc2)c2cc(C#N)ccc21`: the Ratio in assay [3] was found to be 3.9. In addition, the EC25 in the assay filed under Rattus norvegicus [4] was determined as 26 µM. For the same compound, in the assay listed under Rattus norvegicus [2], the IC50 stood at 6.7 µM.
As to `CC(C)(C)c1ccc(C#N)cc1NC(=O)Nc1ccccc1`, the Ratio in assay [3] came to 19.9. Further, the EC25 in the assay listed under Rattus norvegicus [4] came out at 33.8 µM. Also, the concentration for half-maximal inhibition (IC50) in the assay listed under Rattus norvegicus [2] turned out to be 1.7 µM.
As to `CC(C)(C)c1ccc(C#N)cc1NC(=O)Nc1ccccn1`, the “Increase in time to contracture” value in the assay filed under Rattus norvegicus [1] was determined as 25%. Besides, 25.7 µM corresponded to half-maximal inhibition in the assay filed under Rattus norvegicus [2] (IC50).
For `CC(C)(C)c1ccc(C#N)cc1NC(=O)Nc1cnccn1`, the Ratio in assay [3] came to 0.77. The EC25 in the assay filed under Rattus norvegicus [4] amounted to 11.9 µM. The compound also yielded a concentration for half-maximal inhibition (IC50) in the assay filed under Rattus norvegicus [2] of 15.3 µM.
In the assay filed under Rattus norvegicus [4], `N#Cc1ccc(-c2ccccc2)c(NC(=O)Nc2cccnc2)c1` displayed an EC25 of 12 µM. Further, the IC50 in the assay listed under Rattus norvegicus [2] came to 22.8 µM.
For the compound `CC1(C)CC(NC(=O)Nc2ccccc2)c2cc(C#N)ccc21` (centres undefined), in assay [3], the Ratio amounted to 7.2. Moreover, the 25% effect level in the assay filed under Rattus norvegicus [4] (EC25) was put at 9.4 µM. In addition, the IC50 in the assay listed under Rattus norvegicus [2] is 1.3 µM.
As to `CC(C)(C)c1ccc(C#N)cc1NC(=O)Nc1cccnc1`, the Ratio in assay [3] is 1.2. In addition, the “Increase in time to contracture” value in the assay filed under Rattus norvegicus [1] came out at 25%. Also, the 25% effect level in the assay filed under Rattus norvegicus [4] (EC25) was put at 29.7 µM. The same compound had an IC50 in the assay listed under Rattus norvegicus [2] of 25.7 µM.

For the origin of these results see ChEMBL document CHEMBL1129296, “Cardioselective antiischemic ATP-sensitive potassium channel openers. 4. Structure-activity studies on benzopyranylcyanoguanidines: replacement of the benzopyran portion” (J Med Chem, 1996).
